Molecular target: Human immunodeficiency virus type 1 protease (Human immunodeficiency virus 1, UniProt Q72874)
Test: Inhibition of HIV protease, measured by assaying the cleavage of a fluorescent peptide substrate using HPLC
Method in brief: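 HIV-1 protease activity followed as cleavage of a fluorescent peptide substrate, with products resolved and quantified by HPLC; Ki values reported.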

Structure (SMILES) | Ki
CCCC(N=O)c1cccc(CN2C(=O)N(Cc3cccc(C(CCC)N=O)c3)[C@H](Cc3ccccc3)[C@H](O)[C@@H](O)[C@H]2Cc2ccccc2)c1 (some centres not stated) | 0.031 nM
CCC(N=O)c1cccc(CN2C(=O)N(Cc3cccc(C(CC)N=O)c3)[C@H](Cc3ccccc3)[C@H](O)[C@@H](O)[C@H]2Cc2ccccc2)c1 (stereo partly drawn) [(4R,5S,6S,7R)-4,7-dibenzyl-5,6-dihydroxy-1,3-bis({3-[1-(hydroxyimino)propyl]phenyl}methyl)-1,3-diazepan-2-one] | 0.031 nM

Reference: BindingDB's records for doi:10.1021/jm9704199 (Dupont Pharmaceuticals, 1998)
